The values below come from the RNAGym collection of RNA variant scans (doi:10.1126/science.aae0568).

This sample holds only a part of the variants without activity. Bounds are passed on as bounds.

Sequences and labels used below:
B1: tRNA (parent)
chain: GUUCCGUUGGCGUAAUGGUAACGCGUCUCCCUCCUAAGGAGAAGACUGCGGGUUCGAGUCCCGUACGGAACG

Variants of B1 are the subject of this series. Description: yeast fitness relative to wild type (ratio to wild type); higher = fitter; tRNA-Arg(CCU), competitive growth, 37 C, YPD. The procedure, abridged:
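Gene amplicons from the start population and from each of six end populations were read by 100-nucleotide paired-end sequencing. Those end populations came from pooled Saccharomyces cerevisiae strains carrying tRNA-Arg(CCU) gene variants at the native locus, competed in YPD at 37°C for 24 hours. Fitness relative to wild type was worked out from changes in genotype frequencies. Genotypes needed ≥ 100 starting reads, and estimates < 0.5 were set to 0.5.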
Regarding G6A C30G G67C, the yeast fitness is at most 0.5.
In the case of U7C C61G A65G, the yeast fitness was found to be 0.57.
On to U3C C30U C55U G58A, for which the yeast fitness was at most 0.5.
The value for U64G A70U was 0.787; that for C24U C27G G63A was 0.536; that for U26A C29U C33U C62G was 1.09.
Consider G6A C33U, for which the yeast fitness came out at 0.649.
Consider C11G A21G C31G A65U, for which the yeast fitness is 0.561.
The value for C11G A43U G67C was 0.505; that for C5A U13A C27G A37G was at most 0.5.
The value for A45C C49U G56A was 0.856.
U19C G48C G56A A69C: the yeast fitness is 0.642.
For G6A U13A, the yeast fitness came to 0.848.
For the variant C33U G51A A65U, the yeast fitness was at most 0.5.
Turning to C5G G12A C49G G68C, the yeast fitness is at most 0.5.
Regarding U28A G56C G67U, the yeast fitness was 0.525.
With G9C C49A, the yeast fitness was 0.596.
As to G10A C29G, the yeast fitness was found to be 0.522.
For the variant C4A C27U A37G, the yeast fitness came to 0.566.
The value for C33G G38A was 0.684; that for C11U U26A C60A was at most 0.5.
A36C A57U C60A: the yeast fitness was at most 0.5.
Take G25C A69U: the yeast fitness is 0.929.
Consider C30A G38C C61A, for which the yeast fitness is 0.51.
For the variant U13C G67C, the yeast fitness stood at 0.771.
As to C4G A14C C24G U53C C62G, the yeast fitness was at most 0.5.
Turning to A14G C66U, the yeast fitness worked out at 0.891.
As to C22G C27G A37G G38A, the yeast fitness worked out at 0.532.
The value for C27G C60G A65U was 0.641; that for C11G A14C A15C A40C A70C was at most 0.5; that for A20U C34U G58C was at most 0.5.
The value for C4G C11U A40C A57U was 0.623.
In the case of G10A G58C A70U, the yeast fitness stood at 0.701.
As for C27U U28G A42U, the yeast fitness is 0.535.
In the case of C31G C33U U53C U54G C55A, the yeast fitness is at most 0.5.
Regarding C4A G10C C29G A65G, the yeast fitness is at most 0.5.
Turning to C5G A14C A37G, the yeast fitness is at most 0.5.
Consider A14G A40C C62G C66U, for which the yeast fitness is at most 0.5.
In the case of C11U C24G C33A A40C A69C, the yeast fitness is 0.72.
The value for U2G A42C U47A A65U was at most 0.5.
U3G C4A G12A C29A C30G: the yeast fitness is 0.556.
The value for C24A A43U G50A G67A was at most 0.5; that for G10C C34G G67A was at most 0.5.
Consider C5G C11G A42C C49U, for which the yeast fitness was at most 0.5.
Take C60G G63A G67A: the yeast fitness is at most 0.5.
In the case of U2G U54G, the yeast fitness was at most 0.5.
For the variant G6C U7G G17C G67A, the yeast fitness is at most 0.5.
For G39A U47A G68C, the yeast fitness worked out at 0.597.
A37U A40C G51C C66A: the yeast fitness was at most 0.5.
For the variant C60U U64C, the yeast fitness worked out at 0.833.
The value for C24U U28C A40C A69C was at most 0.5; that for A15C A36G U47C C55A A69U was 0.538; that for C24A A45G C61G C62U was 0.543.
Take G6C G10C C11U C55U C61G C62G: the yeast fitness is at most 0.5.
As for U7A G9C C30U C34G G68C, the yeast fitness is 0.56.
Turning to A36G A37U U64C A65G, the yeast fitness was at most 0.5.
Regarding G67C A69C, the yeast fitness stood at 0.651.
With C5G G41C C61U, the yeast fitness was at most 0.5.
For the variant C5A C33G C34A A40C G67A, the yeast fitness is at most 0.5.
For the variant C5G U35G A43G C49U G63A A65U, the yeast fitness is at most 0.5.
For U8A G10A U26G G58A, the yeast fitness is at most 0.5.
Consider U7G C30G G56A, for which the yeast fitness is 0.505.
For the variant A45G C49G A65U, the yeast fitness was 0.56.
For C4G C55G, the yeast fitness stood at 0.612.
For the variant G44A U54C, the yeast fitness came out at 0.723.
In the case of C24G A36G C61A, the yeast fitness was at most 0.5.
A14U A36U C62G: the yeast fitness was at most 0.5.
The value for U19C U26G A36C was at most 0.5.
For the variant G6C C11A G23U G48C, the yeast fitness was at most 0.5.
For the variant C31A U35C G41A, the yeast fitness was at most 0.5.
For the variant G10C C24U C29G A45U C46G U47A G50A U64G, the yeast fitness is 0.536.
In the case of U2A C4U, the yeast fitness turned out to be 0.965.
Consider G23C C27A A57U A69U, for which the yeast fitness was at most 0.5.
As for G12C A21U C34U A42U U64A G68U, the yeast fitness is at most 0.5.
Regarding C34U C60U, the yeast fitness is 0.563.
For the variant C11G C30U A37C C55G A65G, the yeast fitness is at most 0.5.
Take C4G C33U: the yeast fitness worked out at 0.708.
The value for A20G C22U U53A was at most 0.5; that for A21C C46G C49G was 0.655.
With A20G A40G G44A C46G, the yeast fitness is at most 0.5.
Consider C4U A15U U28C A57G, for which the yeast fitness was at most 0.5.
On to U28G C46G C49U, for which the yeast fitness is at most 0.5.
As for A42U G51C C62U C66U, the yeast fitness worked out at 0.708.
In the case of G6A C27G G38C A65C, the yeast fitness is 0.595.
The value for A37U C55U A65U was at most 0.5; that for G17C G25C C66U was at most 0.5.
The value for C5A C31A C55A C61A G63A was 0.671; that for C11A C31G A69U was at most 0.5.
On to C34G A42G C62U, for which the yeast fitness was found to be 0.589.
Take C4A G18C C34U: the yeast fitness was at most 0.5.
As for C11U C27A G48A U53A C61G, the yeast fitness was at most 0.5.
In the case of C5A U13C C29U G56C, the yeast fitness was at most 0.5.
The value for U3A C5U A42G C46G was at most 0.5.
Turning to G12A C34G, the yeast fitness stood at 0.644.
Take C4U C46G C61G A65C: the yeast fitness stood at 0.588.
With A21G A42G A65C G67A, the yeast fitness is at most 0.5.
As to U7A A21C C29U A37G C55U A70U, the yeast fitness came to 0.55.
The value for U2A C30U A42G C60G C62G A65G C66U was at most 0.5.
For the variant U3C C31U G39A G44A C61U, the yeast fitness was at most 0.5.
With U28C C49U G63U, the yeast fitness came to 0.531.
C4G C49U: the yeast fitness turned out to be 0.933.
Regarding G9A C30A A42C, the yeast fitness was 0.562.
As to G12A G50C, the yeast fitness was determined as 0.757.
Take A40U G52C C60G: the yeast fitness was at most 0.5.
Consider C34U A36G C55A, for which the yeast fitness is at most 0.5.
The value for C11U A57U A70C was 0.512; that for C5G G10C C29A was at most 0.5; that for A20C G52A was 0.705.
With A42G A43U, the yeast fitness stood at 1.03.
Turning to U19G C27U A42C, the yeast fitness is at most 0.5.
For C55G A69C, the yeast fitness is 0.593.
Consider C11G G18A C24U G58A A70G, for which the yeast fitness was at most 0.5.
In the case of C30U C31U A57G, the yeast fitness was found to be 0.75.
As to C4A C30G A45C C61G, the yeast fitness is at most 0.5.
Consider C22G G38C, for which the yeast fitness was 0.775.
Regarding U3A A15C, the yeast fitness was found to be 0.659.
C5A C27U G39C C49U G58C C62U: the yeast fitness is at most 0.5.
Turning to A37C U47A G58A, the yeast fitness was at most 0.5.
With C29G C30U A36C G39A C46G, the yeast fitness came to 0.52.
The value for U8A G12A G44A C60U G67C was at most 0.5.
For A37C A69U, the yeast fitness amounted to 1.03.
On to C22A C31U A43U, for which the yeast fitness turned out to be 0.623.
For C4U A20U U53C G67C, the yeast fitness was at most 0.5.
In the case of C24G U26C C31U, the yeast fitness was determined as 0.747.
The value for A15C C33U C49U was at most 0.5.
As for U13G A40G C61U G63C, the yeast fitness is at most 0.5.
In the case of U7G U47C, the yeast fitness was 0.845.
Take A42C C46A: the yeast fitness was 0.783.
In the case of C29U U47A, the yeast fitness was 0.795.
For the variant G38A A43U U54A, the yeast fitness is at most 0.5.
On to C5U A14C A21C C33U G56A, for which the yeast fitness is at most 0.5.
On to G9A G10C C34A, for which the yeast fitness is at most 0.5.
Turning to C22U A45U G52C A57U, the yeast fitness was at most 0.5.
The value for A21G G48A was 0.92; that for A37C C60U A70C was 0.546; that for G9C G38A A65G was 0.519.
A45U A57G: the yeast fitness turned out to be 0.917.
For the variant A15G C29G C33G, the yeast fitness was at most 0.5.
A21U U53C U54G: the yeast fitness is at most 0.5.
On to C4A G51C U54A G56C, for which the yeast fitness was at most 0.5.
As to A42C C49A C66A, the yeast fitness was at most 0.5.
With C24G G38C A65C, the yeast fitness turned out to be 0.513.
Consider U8A U19C A36U, for which the yeast fitness was at most 0.5.
For the variant C24A C30U C55U, the yeast fitness is at most 0.5.
For the variant C11U A36U A43C A57G, the yeast fitness was 1.1.
As to U3C G9A A21G A40G G56A U64C, the yeast fitness was at most 0.5.
The value for C27U A37U C49U was 0.549; that for C11A G12C G63A was at most 0.5; that for G12C C22G A40C was 1.03.
Regarding U3A G44A, the yeast fitness worked out at 0.807.
In the case of C30U G44A C46A, the yeast fitness was 0.637.
Consider A40C A43G C60U C61U, for which the yeast fitness is at most 0.5.
The value for U2C U8G G23A C24G G44A was at most 0.5; that for C34U A42U was 0.74; that for G41A G63C was 0.715.
Turning to C22U C60U A70U, the yeast fitness amounted to 0.678.
Regarding C49G A70G, the yeast fitness is 0.832.
The value for U19G G63C A69U was at most 0.5; that for C31G A43C was 0.932.
On to G17C G63C, for which the yeast fitness is at most 0.5.
For the variant U3A U19A A42U G44C U54A, the yeast fitness is at most 0.5.
Consider G10A C30U G50A A70U, for which the yeast fitness was at most 0.5.
In the case of C4G A20C C31U, the yeast fitness was 0.536.
On to U19C G58A, for which the yeast fitness was 0.961.
In the case of C11A U16C G18C A45C A57C, the yeast fitness is at most 0.5.
The value for G10A C24A C27A A45G was at most 0.5; that for G25C G38A was 0.951.
